In ChEMBL document CHEMBL1125226, “Antineoplastic activity of didemnin congeners: nordidemnin and modified chain analogues” (1991):

How the values were obtained:
Assay type in all cases: functional, Mus musculus
P388 [1] = test: Antitumor activity (T/C) was evaluated from the median survival time of treated mice (T) over that of control mice (C) at a dose of 0.75 mg/kg/day
How it was run: (§1)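 CDF1 female mice (BALB/c ♀ × DBA/2 ♂) given 10⁶ P388 cells ip on day 0. Drug in 2% methanol given ip on days 1, 5 and 9, 10 mice per group and more controls. Toxicity is survivors on day 5, with weight change between days 1 and 5. Mortality followed 30 days. T/C% is treated over control median survival (NCI method), significant at ≥125%.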

B16 [2] = test: Antitumor activity against B16 melanoma from B6 D2 F1 female mice evaluated as average weight change of animals between day 1 and day 5 after tumor implementation at a dose of 0.03 mg/kg/day
How it was run: (§2)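 B16 melanoma in B6D2F1 female mice: 0.5 mL of tumor homogenate (1 g in 9 mL 0.9% saline) was given ip on day 0. Ip dosing was on days 1, 5 and 9. The readout was the average body weight change between day 1 and day 5 after tumor implantation.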

B16 [3] = test: Antitumor activity against B16 melanoma from B6 D2 F1 female mice evaluated as the number of survivors on day 5 at a dose of 0.03 mg/kg/day (repeated ip injections, day 1-9); conditions: route intraperitoneal
How it was run: (§3)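 B16 melanoma homogenate (1 g tumor in 9 mL 0.9% saline), 0.5 mL implanted ip on day 0 in B6D2F1 female mice (C57BL/6 ♀ × DBA/2 ♂). Treatment ip once daily from day 1 to day 9. Toxicity scored as survivors on day 5. Median survival recorded and T/C computed as treated/control median survival, ≥125% significant.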

P388 [4] = test: Average weight change of animals between day 1 and day 5 after tumor implementation at a dose of 0.12 mg/kg/day
How it was run: (§4)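 P388 leukemia: CDF1 female mice were inoculated ip with 10⁶ cells on day 0. Treatment in 2% methanol was given ip on days 1, 5 and 9, with 10 mice per group and a larger control group. Body weight was recorded on days 1 and 5 post-implant, and the average change was reported.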

B16 [5] = test: Antitumor activity against B16 melanoma from B6 D2 F1 female mice(T/C) as median survival time of treated mice (T) over that of control mice (C) at a dose of 0.06 mg/kg/day (repeated ip injections, day 1-9); conditions: route intraperitoneal; how it was run: as §3
B16 [6] = test: Antitumor activity against B16 melanoma from B6 D2 F1 female mice evaluated as the number of survivors on day 5 at a dose of 0.06 mg/kg/day
How it was run: (§5)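 B6D2F1 female mice (C57BL/6 ♀ × DBA/2 ♂) implanted ip on day 0 with 0.5 mL of B16 tumor suspension (1 g homogenized in 9 mL 0.9% saline). Dosing ip on days 1, 5 and 9. Day-5 survivors give toxicity. Median survival of treated vs control mice gives T/C%, with ≥125% significant.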

B16 [7] = test: Antitumor activity against B16 melanoma from B6 D2 F1 female mice(T/C) was evaluated from the median survival time of treated mice (T) over that of control mice (C) at a dose of 0.03 mg/kg/day; how it was run: as §5
L1210 [8] = test: Antitumor activity against L1210 Lymphoid Leukemia from CDF1 female mice evaluated as Median survival time of treated mice at a dose of 0.25 mg/kg/day
How it was run: (§6)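 L1210 leukemia, 10⁵ cells ip on day 0 into CDF1 female mice (BALB/c ♀ × DBA/2 ♂). Drug in 2% methanol given ip on days 1, 5 and 9, 10 mice per group. Survivors and body weight recorded on days 1 and 5, with toxicity as survivors on day 5. Deaths followed for 30 days. T/C = treated/control median survival time, significant at ≥125%.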

P388 [9] = test: Antitumor activity (T/C) was evaluated from the median survival time of treated mice (T) over that of control mice (C) at a dose of 0.03 mg/kg/day; how it was run: as §1
B16 [10] = test: Antitumor activity against B16 melanoma from B6 D2 F1 female mice(T/C) was evaluated from the median survival time of treated mice (T) over that of control mice (C) at a dose of 0.50 mg/kg/day; how it was run: as §5
B16 [11] = test: Antitumor activity against B16 melanoma from B6 D2 F1 female mice evaluated as average weight change of animals between day 1 and day 5 after tumor implementation at a dose of 0.25 mg/kg/day; how it was run: as §2
P388 [12] = test: Average weight change of animals between day 1 and day 5 after tumor implementation at a dose of 1 mg/kg/day; how it was run: as §4
B16 [13] = test: Antitumor activity against B16 melanoma from B6 D2 F1 female mice evaluated as Median survival time of treated mice at a dose of 0.06 mg/kg/day (repeated ip injections, day 1-9); conditions: route intraperitoneal; how it was run: as §3
B16 [14] = test: Antitumor activity against B16 melanoma from B6 D2 F1 female mice evaluated as average weight change of animals between day 1 and day 5 after tumor implementation at a dose of 0.06 mg/kg/day; how it was run: as §2
B16 [15] = test: Antitumor activity against B16 melanoma from B6 D2 F1 female mice evaluated as Median survival time of treated mice at a dose of 0.03 mg/kg/day; how it was run: as §5
B16 [16] = test: Antitumor activity against B16 melanoma from B6 D2 F1 female mice as average weight change of animals between day 1 and day 5 after tumor implementation at a dose of 0.25 mg/kg/day (repeated ip injections, day 1-9); conditions: route intraperitoneal
How it was run: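 B6D2F1 female mice (C57BL/6 × DBA/2) were implanted ip on day 0 with 0.5 mL of B16 suspension (1 g tumor homogenized in 9 mL 0.9% saline). Ip treatment was given once daily, day 1 to day 9. Body weight was recorded on days 1 and 5 after implantation, and the mean change per group was reported.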

B16 [17] = test: Antitumor activity against B16 melanoma from B6 D2 F1 female mice evaluated as the number of survivors on day 5 at a dose of 1 mg/kg/day; how it was run: as §5
P388 [18] = test: Antitumor activity (T/C) was evaluated from the median survival time of treated mice (T) over that of control mice (C) at a dose of 0.25 mg/kg/day; how it was run: as §1
L1210 [19] = test: Antitumor activity against L1210 Lymphoid Leukemia from CDF1 female mice evaluated as the number of survivors on day 5 at a dose of 0.50 mg/kg/day; how it was run: as §6
P388 [20] = test: Antitumor activity (T/C) was evaluated from the median survival time of treated mice (T) over that of control mice (C) at a dose of 0.12 mg/kg/day; how it was run: as §1
L1210 [21] = test: Antitumor activity against L1210 Lymphoid Leukemia from CDF1 female mice as the number of survivors on day 5 at a dose of 1.0 mg/kg/day; how it was run: as §6
P388 [22] = test: Antitumor activity against P388 Leukemia from CDF1 female mice evaluated as Median survival time of treated mice at a dose of 0.03 mg/kg/day; how it was run: as §1
L1210 [23] = test: Antitumor activity against L1210 Lymphoid Leukemia from CDF1 female mice as average weight change of animals between day 1 and day 5 after tumor implementation at a dose of 0.50 mg/kg/day
How it was run: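 CDF1 female mice (BALB/c × DBA/2) received 10⁵ L1210 cells ip on day 0. Drug was dissolved in 2% methanol and given ip on days 1, 5 and 9, to 10 mice per group. Weights were taken on days 1 and 5, and the mean change was reported.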

B16 [24] = test: Antitumor activity against B16 melanoma from B6 D2 F1 female mice(T/C) as median survival time of treated mice (T) over that of control mice (C) at a dose of 0.03 mg/kg/day (repeated ip injections, day 1-9); conditions: route intraperitoneal; how it was run: as §3

COc1ccc(C[C@H]2C(=O)O[C@H](C)[C@H](NC(=O)[C@@H](CC(C)C)N(C)C(=O)C3CCCN3C(=O)[C@@H](C)O)C(=O)NC(C(C)C)[C@H](O)CC(=O)O[C@@H](C(C)C)C(=O)[C@H](C)C(=O)N[C@@H](CC(C)C)C(=O)N3CCC[C@H]3C(=O)N2C)cc1 (some centres undefined) [NORDIDEMNIN]
T/C (P388 [1]): 175% | Body weight change (B16 [2]): 0 g | Toxicity (B16 [3]): 0.9 | Body weight change (P388 [4]): -0.7 g | T/C (B16 [5]): 146% | Toxicity (B16 [6]): 1 | T/C (B16 [7]): 101% | median survival time, days (L1210 [8]): 10.1 | T/C (P388 [9]): 112% | T/C (B16 [10]): 147% | Body weight change (B16 [11]): 0 g | Body weight change (P388 [12]): -2.3 g | median survival time, days (B16 [13]): 27.8 | Body weight change (B16 [14]): 0 g | median survival time, days (B16 [15]): 19.3 | Body weight change (B16 [16]): -2.1 g | Toxicity (B16 [17]): 1 | T/C (P388 [18]): 142% | Toxicity (L1210 [19]): 1 | T/C (P388 [20]): 133% | Toxicity (L1210 [21]): 1 | median survival time, days (P388 [22]): 12.4 | Body weight change (L1210 [23]): -0.9 g | T/C (B16 [24]): 139%
